From ChEMBL document CHEMBL1158769, “Macrophage activating effects of new alkamides from the roots of Echinacea species” (J Nat Prod, 2005)
Values after ≈ are worked out from the molar mass of the structure shown.

Key:
[1] = Toxicity in mouse RAW264.7 cells by MTT assay; format: cell-based; conditions: read-out: TD50 (the source's name)
Outline: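 RAW 264.7 cells exposed to a range of alkamide concentrations for 24 h, or for 4 h followed by 24 h in fresh medium. Cells washed, labeled with MTT for 4 h, lysed in DMSO, formazan read at A540. Viability = Exp-OD/Control-OD × 100%, with control at the same cell number.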

RAW264.7 = assay: Inhibition of LPS-stimulated NO production in mouse RAW264.7 cells; format: functional; conditions: read-out: ID50 (the source's name)
Outline: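 In some runs the compound medium was removed and the cells washed before LPS. Supernatant nitrite measured by Griess reagent at A550. Relative NO = (Exp-OD − Control-OD)/(LPS-OD − Control-OD) × 100%.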

Row | IC50 (RAW264.7) [µg/mL] | SMILES | CC50 [1] [µg/mL]
1 | 6 (≈ 24.3 µM) | C/C=C/C=C\CC/C=C/C=C/C(=O)NCC(C)C | 50 (≈ 202 µM)
2 | 6 (≈ 23.9 µM) | CCCCCCC/C=C/C=C/C(=O)NCC(C)C | 12.5 (≈ 49.7 µM)
3 | 6 (≈ 24.3 µM) | C/C=C\C=C/CC/C=C/C=C/C(=O)NCC(C)C | 50 (≈ 202 µM)
